This passage reports IC50 and IC90 results from paper PMC6304448 (Heliyon, 2018).

For orientation: IC50 means the concentration at which inhibition is half-maximal. Usually IC90 stands for the concentration at which the effect reaches the 90% level.

Converted amounts (≈) assume the structure as drawn.

Common to all, as to type: cell-based
For data set [1], the system named is Leishmania donovani promastigotes. Nature of the data set: Antileishmanial assay. Conditions: 72 h; for IC50: read-out: antileishmanial activity IC50; for IC90: read-out: antileishmanial activity IC90. The essentials: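 Leishmania donovani promastigote or axenic amastigote cultures at 2 × 10⁶ cells/ml were exposed to test compound and incubated at 26 °C for 72 hours. Growth was read by AlamarBlue. Pentamidine and amphotericin B served as positive controls. IC₅₀ and IC₉₀ were computed from dose-response curves.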

Data set [2] relates to chloroquine resistant (W2, Indo China) strain of Plasmodium falciparum. In words: Antimalarial assay. Conditions: W2, 72 h, read-out: antimalarial activity IC50. The essentials: (§1)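 Test compound was dissolved in DMSO (2 mg/ml stock) and serially diluted. It was then added to P. falciparum culture (2% parasitemia, 2% hematocrit) in RPMI 1640 with 10% human serum and 60 μg/mL amikacin. Plates were held under 90% N₂/5% O₂/5% CO₂ at 37 °C for 72 hours. Parasite LDH was assayed with Malstat reagent for 30 min, then NBT/PES for 1 h in the dark. The reaction was stopped with 5% acetic acid and read at 650 nm. Chloroquine and artemisinin were positive controls and DMSO (0.25%) the negative control. IC₅₀ came from percent growth versus concentration curves.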

Data set [3] can be described thus: In-vitro cytotoxicity assay. The following applies: African green monkey, VERO cells (mammalian kidney fibroblasts, ATCC). The method, boiled down: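 VERO cells were seeded at 25,000 cells/well and incubated for 24 h. Test compound was added at a range of concentrations and incubated a further 48 h. Viable cells were quantified by a modified Neutral Red uptake method. Doxorubicin was the positive control and DMSO the negative control. IC₅₀ was derived from dose-response curves.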

The subject of data set [4] is chloroquine sensitive (D6, Sierra Leone) strain of Plasmodium falciparum. In words: Antimalarial assay. Conditions: D6, 72 h, read-out: antimalarial activity IC50. The essentials:
as §1

On to `O=C1CC(O)C2(O)c3c(ccc(O)c31)-c1ccc(O)c3c1C2C1OC1C3O` (stereo not shown) [Compound 1, 3,6,6a,9,10-pentahydroxy-7,8-epoxy-4-oxo-4,5,6,6a,6b,7,8,9-octahydroperylene], for which, in data set [1], the 50% inhibitory concentration (IC50) is 2.55 µg/mL (≈ 6.92 µM) and the IC90 was found to be 8.28 µg/mL (≈ 22.5 µM).
In the case of `O=C1CC(O)C2c3c(ccc(O)c31)-c1ccc(O)c3c1C2(O)C(O)CC3=O` (stereo not shown) [Compound 2, 3,6,6a,7,10-pentahydroxy-4,9-dioxo-4,5,6,6a,6b,7,8,9-octahydroperylene], the results for the IC50 in data set [1], in data set [2] and in data set [4] were 4.4 µg/mL (≈ 11.9 µM), 3.65 µg/mL (≈ 9.91 µM) and 4.24 µg/mL (≈ 11.5 µM), respectively. Moreover, the IC90 in data set [1] was determined as 9.54 µg/mL (≈ 25.9 µM). Further, inhibition in data set [3] was half-maximal at 3.59 µg/mL (≈ 9.75 µM) (IC50 at 48 h).
